Laboratory results reported in ChEMBL document CHEMBL1131107 (J Med Chem, 1998).

How the values were obtained:
[1] = target: T1, Protein farnesyltransferase (Rattus norvegicus, UniProt Q02293+Q04631); test: Inhibition of Farnesyltransferase from rat brain
NIH3T3 [2] = test: Inhibition of Ras processing in Hras-transformed NIH3T3 cells.
NIH3T3 (Mus musculus) = test: Inhibition of Ras processing in Hras transformed NIH3T3 cells.
NIH3T3 [3] = test: Inhibition of Ras processing in Hras-transformed NIH3T3 cells at 15 uM
[4] = target: T1, Protein farnesyltransferase; test: Inhibition of Farnesyltransferase in competitive manner with respect to FPP (farnesyl diphosphate) at 0.6 uM FPP and 0.36 uM Ras peptide; format: protein-complex assay
Summary of the method: (§1)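 FTase IC50 (nM) measured at varied substrate levels to test competition: FPP 0.6 or 6.0 μM and Ras C-terminal peptide 0.36 or 3.6 μM. Competition with FPP was judged from the shift in IC50 as FPP and peptide concentrations changed.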

[5] = target: T1, Protein farnesyltransferase; test: Inhibition of FTase in competitive manner with respect to FPP (farnesyl diphosphate) at 6.0 uM FPP and 0.36 uM Ras peptide.; format: protein-complex assay; summary of the method: as §1
[6] = target: T1, Protein farnesyltransferase; test: Inhibition of Farnesyltransferase in competitive manner with respect to FPP (farnesyl diphosphate) at 0.6 uM FPP and 3.6 uM Ras peptide.; format: protein-complex assay; summary of the method: as §1

Work on `CC(C(C/C=C/c1nc2ccccc2o1)c1ccc2c(c1)OCO2)N(Cc1ccc2ccccc2c1)C(=O)CC(CC(=O)O)C(=O)O` (centres undefined) yielded an IC50 [1] of 23 nM.

In the case of `C[C@H]([C@@H](C/C=C/c1nc2ccccc2o1)c1ccc2c(c1)OCO2)N(Cc1ccc2ccccc2c1)C(=O)[C@@H]1OC(C(=O)O)(C(=O)O)O[C@@H]1C(=O)O`, the IC50 (NIH3T3 [2]) is reported as 8800 nM and the IC50 [1] is reported as 6 nM.

With `CC(C(C/C=C/c1nc2ccccc2o1)c1ccc(Cl)cc1)N(Cc1ccc2ccccc2c1)C(=O)CC(CC(=O)O)C(=O)O` (centres undefined) the IC50 [1] was 28 nM.

With `CC(C(C/C=C/c1nc2ccccc2o1)c1ccc2c(c1)OCO2)N(Cc1ccc2ccccc2c1)C(=O)C1OC(C(=O)O)(C(=O)O)O[C@H]1C(=O)O` (single isomer, unassigned) the IC50 (NIH3T3 (Mus musculus)) was 17000 nM and the IC50 [1] was 8 nM.

`CC(C(C/C=C/c1ccc2ccccc2c1)c1ccc(Cl)cc1)N(Cc1ccc2ccccc2c1)C(=O)CC(CC(=O)O)C(=O)O` (centres undefined) was tested, and the IC50 [1] was 51 nM.

`C[C@@H]([C@H](C/C=C/c1nc2ccccc2o1)c1ccc2c(c1)OCO2)N(Cc1ccc2ccccc2c1)C(=O)[C@H]1OC(C(=O)[O-])(C(=O)[O-])O[C@@H]1C(=O)[O-].[Na+].[Na+].[Na+]` was tested, and the Inhibition (NIH3T3 [3]) was 42% and the IC50 [1] was 7.2 nM.

For `C[C@@H]([C@H](C/C=C/c1nc2ccccc2o1)c1ccc2c(c1)OCO2)N(Cc1ccc2ccccc2c1)C(=O)[C@@H]1OC(C(=O)O)(C(=O)O)O[C@H]1C(=O)O`, the IC50 (NIH3T3 [2]) was 1200 nM and the IC50 [1] was 3.9 nM.

Compound `C[C@@H]([C@H](C/C=C/c1nc2ccccc2o1)c1ccc2c(c1)OCO2)N(Cc1ccc2ccccc2c1)C(=O)[C@@H]1OC(C(=O)O)(C(=O)O)O[C@@H]1C(=O)O` has an IC50 [4] of 5.6 nM, an IC50 (NIH3T3 [2]) of 4300 nM and an IC50 [5] of 45 nM. For the same compound, the IC50 [1] was 5 nM and the IC50 [6] was 7.2 nM.

With `C[C@@H]([C@H](C/C=C/c1nc2ccccc2o1)c1ccc2c(c1)OCO2)N(Cc1ccc2ccccc2c1)C(=O)[C@H]1OC(C(=O)O)(C(=O)O)O[C@H]1C(=O)O` the IC50 (NIH3T3 [2]) was 10000 nM and the IC50 [1] was 3.9 nM.

Compound `CC(C(Cc1ccc(Cl)cc1)c1ccc(Cl)cc1)N(C)C(=O)CC(CC(=O)O)C(=O)O` (centres undefined) has an IC50 [1] of over 10000 nM.
